Values after ≈ are worked out from the molar mass of the structure shown. Active and inactive are the calls of the source. The calls are words filed in the database; no cut-off is given here.
Columns and labels:
[1] = system: CCRF-SB; experiment: Cytotoxicity against human CCRF-SB cells after 96 hrs by MTT assay; assay type: functional
Method in brief: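 Leukaemia/lymphoma lines seeded at 1×10^5 cells/ml in RPMI-1640 with 10% FCS and penicillin/streptomycin; incubated with serial dilutions at 37°C, 5% CO2; viability by MTT after 96 h; value is concentration reducing proliferation by 50%, with untreated controls undergoing at least three rounds of multiplication.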

[2] = biological target: T1, DNA topoisomerase 4 (Staphylococcus epidermidis) (UniProt Q5HPI6+Q5HPI5); experiment: Inhibition of decatenation activity of DNA topoisomerase 4 in hospital methicillin-resistant Staphylococcus epidermidis 76/04 using kDNA as substrate at 1 to 4 ug/ml after 1 hr using ethidium bromide staining by agarose gel electrophoresis; assay type: protein assay
[3] = biological target: T2, Topoisomerase IV (Staphylococcus aureus) (UniProt P0C1U9+P0C1S7); experiment: Inhibition of decatenation activity of DNA topoisomerase 4 in Staphylococcus aureus NCTC 4163 using kDNA as substrate at 1 to 4 ug/ml […] using ethidium bromide staining by agarose gel electrophoresis; assay type: protein-complex assay
[4] = biological target: T1, DNA topoisomerase 4 (Staphylococcus epidermidis); experiment: Inhibition of decatenation activity of DNA topoisomerase 4 in hospital methicillin-resistant Staphylococcus epidermidis 63/04 using kDNA as substrate at 1 to 4 ug/ml after 1 hr using ethidium bromide staining by agarose gel electrophoresis; assay type: protein assay
[5] = system: Staphylococcus epidermidis; experiment: Inhibition of biofilm formation in Staphylococcus epidermidis 62/04 after 24 hrs using MTT staining by spectrophotometer analysis; assay type: functional, organism-based; conditions: 62/04, 24 h
Method in brief: (§1)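 Biofilm was grown for 24 h at 37 °C in TSB with 0.5% glucose from 10^7 CFU/mL inoculum, mixed 1:1 with compound. Final concentrations were 0.125–4 or 0.25–8 µg/ml. Wells were PBS-washed and MTT-stained for 2 h at 37 °C, solubilized in DMSO/glycine buffer and read at 554 nm. IC50 (50% inhibition of biofilm formation) was taken from the dose-response curve; quadruplicates.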

[6] = biological target: T1, DNA topoisomerase 4 (Staphylococcus epidermidis); experiment: Inhibition of decatenation activity of DNA topoisomerase 4 in hospital methicillin-resistant Staphylococcus epidermidis 151/04 using kDNA as substrate at 1 to 4 ug/ml after 1 hr using ethidium bromide staining by agarose gel electrophoresis; assay type: protein assay
[7] = biological target: T2, Topoisomerase IV (Staphylococcus aureus); experiment: Inhibition of decatenation activity of DNA topoisomerase 4 in hospital methicillin-resistant Staphylococcus aureus 80/05 using kDNA as substrate at 1 to 4 ug/ml after 1 hr using ethidium bromide staining by agarose gel electrophoresis; assay type: protein-complex assay
[8] = system: Staphylococcus epidermidis; experiment: Inhibition of biofilm formation in Staphylococcus epidermidis 31/04 after 24 hrs using MTT staining by spectrophotometer analysis; assay type: functional, organism-based; conditions: 31/04, 24 h
[9] = system: Staphylococcus epidermidis; experiment: Inhibition of biofilm formation in Staphylococcus epidermidis 23/04 after 24 hrs using MTT staining by spectrophotometer analysis; assay type: functional, organism-based; conditions: 23/04, 24 h
[10] = biological target: T1, DNA topoisomerase 4 (Staphylococcus epidermidis); conditions: 24/04, at 32 µg/mL
[11] = system: Staphylococcus epidermidis; experiment: Inhibition of biofilm formation in Staphylococcus epidermidis […]/[…] at 4 ug/ml after 24 hrs using MTT staining by spectrophotometer analysis; assay type: functional; conditions: 16/04, 24 h
[12] = biological target: T1, DNA topoisomerase 4 (Staphylococcus epidermidis); experiment: Inhibition of decatenation activity of DNA topoisomerase 4 in hospital methicillin-resistant Staphylococcus epidermidis 62/04 using kDNA as substrate at 1 to 4 ug/ml after 1 hr using ethidium bromide staining by agarose gel electrophoresis; assay type: protein assay
[13] = biological target: T2, Topoisomerase IV (Staphylococcus aureus); experiment: Inhibition of decatenation activity of DNA topoisomerase 4 in hospital methicillin-resistant Staphylococcus aureus 80/05 using kDNA as substrate at 32 ug/ml after 1 hr using ethidium bromide staining by agarose gel electrophoresis; assay type: protein-complex assay
[14] = biological target: T1, DNA topoisomerase 4 (Staphylococcus epidermidis); experiment: Inhibition of decatenation activity of DNA topoisomerase 4 in hospital methicillin-resistant Staphylococcus epidermidis 62/04 using kDNA as substrate at 32 ug/ml after 1 hr using ethidium bromide staining by agarose gel electrophoresis; assay type: protein assay
[15] = system: Staphylococcus epidermidis; experiment: Inhibition of biofilm formation in Staphylococcus epidermidis ATCC 35984 after 24 hrs using MTT staining by spectrophotometer analysis; assay type: functional, organism-based; conditions: ATCC 35984, 24 h; method in brief: as §1
[16] = biological target: T2, Topoisomerase IV (Staphylococcus aureus); experiment: Inhibition of decatenation activity of DNA topoisomerase 4 in hospital methicillin-resistant Staphylococcus aureus 522/11 using kDNA as substrate at 32 ug/ml after 1 hr using ethidium bromide staining by agarose gel electrophoresis; assay type: protein-complex assay
[17] = biological target: T1, DNA topoisomerase 4 (Staphylococcus epidermidis); conditions: 24/04, at 1 to 4 µg/mL
[18] = biological target: T2, Topoisomerase IV (Staphylococcus aureus); experiment: Inhibition of decatenation activity of DNA topoisomerase 4 in hospital methicillin-resistant Staphylococcus aureus 57/05 using kDNA as substrate at 1 to 4 ug/ml after 1 hr using ethidium bromide staining by agarose gel electrophoresis; assay type: protein-complex assay
[19] = biological target: T2, Topoisomerase IV (Staphylococcus aureus); experiment: Inhibition of decatenation activity of DNA topoisomerase 4 in Staphylococcus aureus ATCC 6538 using kDNA as substrate at 1 to 4 ug/ml […] using ethidium bromide staining by agarose gel electrophoresis; assay type: protein-complex assay
[20] = biological target: T1, DNA topoisomerase 4 (Staphylococcus epidermidis); experiment: Inhibition of decatenation activity of DNA topoisomerase 4 in hospital methicillin-resistant Staphylococcus epidermidis 76/04 using kDNA as substrate at 32 ug/ml after 1 hr using ethidium bromide staining by agarose gel electrophoresis; assay type: protein assay
[21] = biological target: T2, Topoisomerase IV (Staphylococcus aureus); experiment: Inhibition of decatenation activity of DNA topoisomerase 4 in hospital methicillin-resistant Staphylococcus aureus 79/05 using kDNA as substrate at 1 to 4 ug/ml after 1 hr using ethidium bromide staining by agarose gel electrophoresis; assay type: protein-complex assay
[22] = system: Staphylococcus epidermidis; experiment: Inhibition of biofilm formation in Staphylococcus epidermidis 76/04 at 8 ug/ml after 24 hrs using MTT staining by spectrophotometer analysis; assay type: functional; conditions: 76/04, 24 h
Method in brief: (§2)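 Methicillin-resistant hospital isolates or ATCC strains of S. epidermidis were grown overnight in tryptone soy broth with 0.5% glucose. Inoculum of 10^7 CFU/mL was mixed 1:1 with compound in TSB-glucose and incubated 24 h at 37 °C. Non-adherent cells were washed off with PBS, and wells were stained with MTT (0.5% in PBS) for 2 h at 37 °C. Stain was solubilized in DMSO/glycine buffer and read at A554. Inhibition is relative to drug-free control; quadruplicates.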

[23] = system: HaCaT; experiment: Cytotoxicity against human HaCaT cells assessed as cell mortality at 16 uM after 24 hrs by LDH release assay relative to control; assay type: cell-based
Method in brief: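 HaCaT cells in DMEM with 2% FBS exposed 24 h to 16 µM compound; LDH released into supernatant measured with commercial kit at 490 nm; % release = (test − untreated low control)/(10% Triton X-100 high control − low control) × 100; three independent experiments in triplicate.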

[24] = system: Staphylococcus epidermidis; experiment: Inhibition of biofilm formation in Staphylococcus epidermidis 63/04 at 8 ug/ml after 24 hrs using MTT staining by spectrophotometer analysis; assay type: functional; conditions: 63/04, 24 h; method in brief: as §2
[25] = system: Staphylococcus epidermidis; experiment: Inhibition of biofilm formation in Staphylococcus epidermidis 151/04 at 8 ug/ml after 24 hrs using MTT staining by spectrophotometer analysis; assay type: functional; conditions: 151/04, 24 h
[26] = system: Staphylococcus epidermidis; experiment: Inhibition of biofilm formation in Staphylococcus epidermidis […]/[…] at 8 ug/ml after 24 hrs using MTT staining by spectrophotometer analysis; assay type: functional; conditions: 16/04, 24 h

T1 sequence (Q5HPI5 whole entry, looked up): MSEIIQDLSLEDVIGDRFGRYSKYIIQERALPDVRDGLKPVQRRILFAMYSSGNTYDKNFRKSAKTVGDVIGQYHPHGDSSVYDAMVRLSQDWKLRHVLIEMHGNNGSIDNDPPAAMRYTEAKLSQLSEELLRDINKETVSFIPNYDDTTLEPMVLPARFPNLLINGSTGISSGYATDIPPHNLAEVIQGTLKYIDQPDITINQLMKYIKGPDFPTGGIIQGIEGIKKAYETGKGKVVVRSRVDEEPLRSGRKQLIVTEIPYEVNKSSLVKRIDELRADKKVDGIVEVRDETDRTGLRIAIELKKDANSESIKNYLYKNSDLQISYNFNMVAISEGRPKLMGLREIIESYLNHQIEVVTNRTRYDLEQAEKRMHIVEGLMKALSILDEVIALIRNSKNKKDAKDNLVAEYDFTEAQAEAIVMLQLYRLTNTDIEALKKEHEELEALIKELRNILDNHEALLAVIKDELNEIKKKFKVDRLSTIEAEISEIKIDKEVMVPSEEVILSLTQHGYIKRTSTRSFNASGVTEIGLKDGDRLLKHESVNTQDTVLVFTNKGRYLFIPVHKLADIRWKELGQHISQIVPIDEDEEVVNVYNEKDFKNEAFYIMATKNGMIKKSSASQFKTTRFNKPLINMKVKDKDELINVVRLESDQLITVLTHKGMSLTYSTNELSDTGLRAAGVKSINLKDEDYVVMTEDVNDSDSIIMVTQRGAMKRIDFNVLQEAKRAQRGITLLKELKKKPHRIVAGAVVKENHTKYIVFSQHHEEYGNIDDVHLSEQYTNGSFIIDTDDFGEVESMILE
T1 sequence (Q5HPI6 whole entry, looked up): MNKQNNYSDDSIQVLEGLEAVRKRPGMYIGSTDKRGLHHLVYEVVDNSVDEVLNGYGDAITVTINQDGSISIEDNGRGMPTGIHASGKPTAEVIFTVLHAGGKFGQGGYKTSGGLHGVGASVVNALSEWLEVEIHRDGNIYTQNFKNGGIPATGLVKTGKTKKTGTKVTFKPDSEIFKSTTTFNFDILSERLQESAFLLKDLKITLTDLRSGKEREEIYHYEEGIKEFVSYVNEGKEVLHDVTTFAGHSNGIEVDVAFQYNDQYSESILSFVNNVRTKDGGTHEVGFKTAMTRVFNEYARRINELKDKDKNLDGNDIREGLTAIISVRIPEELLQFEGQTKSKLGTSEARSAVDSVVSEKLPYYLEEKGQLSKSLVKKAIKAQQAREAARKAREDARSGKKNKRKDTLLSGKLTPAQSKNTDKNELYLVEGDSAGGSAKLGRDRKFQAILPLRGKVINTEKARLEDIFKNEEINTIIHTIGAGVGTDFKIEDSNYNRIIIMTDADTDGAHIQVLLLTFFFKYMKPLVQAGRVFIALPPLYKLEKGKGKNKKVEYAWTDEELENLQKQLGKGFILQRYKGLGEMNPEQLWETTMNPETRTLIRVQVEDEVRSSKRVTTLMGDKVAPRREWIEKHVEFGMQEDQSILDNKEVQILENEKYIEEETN

SMILES	CC50 [1] [µM]	inhibition [2]	inhibition [3]	inhibition [4]	IC50 [5] [µg/mL]	inhibition [6]	inhibition [7]	IC50 [8] [µg/mL]	IC50 [9] [µg/mL]	inhibition [10]	inhibition at 4 µg/mL [11] [%]	inhibition [12]	inhibition [13]	inhibition [14]	IC50 [15] [µg/mL]	inhibition [16]	inhibition [17]	inhibition [18]	inhibition [19]	inhibition [20]	also measured
FC(F)(F)c1cccc(NC(S)=Nc2ccc(Cl)c(Cl)c2)c1	8.8	–	–	–	–	–	–	–	–	–	–	–	–	–	–	–	–	–	–	–	–
O=C(O)c1cn(C2CC2)c2cc(N3CCNCC3)c(F)cc2c1=O [CIPROFLOXACIN]	–	Active	Active	Active	4.81 (≈ 14.5 µM)	Active	Active	22.1 (≈ 66.8 µM)	42.8 (≈ 129 µM)	Active	42	Active	Active	Active	11.6 (≈ 35 µM)	Active	Active	Active	Active	Active	inhibition [21]: Active
Fc1ccc(NC(=S)Nc2cccc(C(F)(F)F)c2)cc1Cl	9.5	Active	Active	Active	0.97 (≈ 2.78 µM)	Active	Active	1.18 (≈ 3.38 µM)	2.01 (≈ 5.76 µM)	Active	72	Active	Active	Active	1.37 (≈ 3.93 µM)	Active	Active	Active	Active	Active	inhibition at 8 µg/mL [22]: 40%; Activity [23]: 8%; inhibition at 8 µg/mL [24]: 40%; inhibition at 8 µg/mL [25]: 40%; inhibition at 8 µg/mL [26]: 40%; inhibition [21]: Active
FC(F)(F)c1cccc(NC(=S)Nc2cccc(Br)c2)c1	9	Active	Active	Active	1.98 (≈ 5.28 µM)	Active	Active	3.76 (≈ 10 µM)	3.13 (≈ 8.34 µM)	Active	61.7	Active	Active	Active	3.84 (≈ 10.2 µM)	Active	Active	Active	Active	Active	inhibition at 8 µg/mL [22]: 70%; Activity [23]: 0%; inhibition at 8 µg/mL [24]: 70%; inhibition at 8 µg/mL [25]: 70%; inhibition at 8 µg/mL [26]: 70%; inhibition [21]: Active
FC(F)(F)c1cccc(NC(=S)Nc2ccc(Cl)cc2)c1	11	–	–	–	–	–	–	–	–	–	–	–	–	–	–	–	–	–	–	–	–

Source: ChEMBL document CHEMBL3616436, “Synthesis, cytotoxicity and antimicrobial activity of thiourea derivatives incorporating 3-(trifluoromethyl)phenyl moiety” (Eur J Med Chem, 2015)
